ARFGAP1 inh: inhibits rat ARF GTPase activating protein 1 | Q62848 | Arfgap1-stimulated ARF1 GTP hydrolysis, GDP FP detection | inhibition, % at 16.5 µM | actives 0.26% (n = 360,000) | AID 651572;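 active means inhibition above a per-plate limit, mean inhibition of low control wells plus 3 SD, cut at about 25% in these data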
Target sequence (Q62848 1-136 limits assumed): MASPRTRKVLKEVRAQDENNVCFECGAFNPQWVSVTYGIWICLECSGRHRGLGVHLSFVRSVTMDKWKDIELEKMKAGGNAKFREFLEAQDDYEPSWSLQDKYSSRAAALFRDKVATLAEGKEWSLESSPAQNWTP
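Material: rat Arfgap1 catalytic domain, aa 1-136; also added: human ARF1(Δ1-17)-GTP substrate; compound dosing: one concentration, 16.5 µM, DMSO 1.26%; incubation: GTP hydrolysis reaction 2 h at 25 °C; measured by: Tracer-displacement fluorescence polarization with EDTA stop, 620/688 nm; evaluation: % inhibition from polarization; repeats: one replicate per compound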
ASAP1 inh: inhibitors of human ASAP1 ArfGAP activity | Q9ULH1 | ASAP1-stimulated ARF1 GTP hydrolysis, GDP FP detection | inhibition, % at 16.5 µM | actives 0.19% (n = 360,000) | AID 624377; in the data active means inhibition above about 25%
sPLA2-III inh: Inhibits HGIII-sPLA2 liposome hydrolysis, primary screen; QFRET BODIPY PC-A2 liposome hydrolysis, fluorescence; inhibition, % at 12.2 µM; Q9NZ20; actives 0.56% (n = 370,000);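 active means inhibition above mean plus 3 SD of compounds lying within the high and low control bounds, cut at about 19% in these data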
bovine MsrA act: activates bovine MsrA enzyme. purified bovine MsrA, absorbance read-out. AID 602163. actives 0.3% (n = 360,000). activation, % at 10.6 µM; in the data active means activation above about 7.5%
MsrA inhibitor: inhibitors of bovine MsrA. AID 651718. inhibition, % at 15.5 µM. actives 0.75% (n = 360,000). purified bovine MsrA, absorbance read-out
NR1D1 modulator: Rev-erb alpha (human) modulation. P20393. Rev-erbα–FITC-DNA binding, fluorescence polarization, 90 min. activity, % at 10 µM. actives 0.79% (n = 370,000). AID 1259318;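 active means activity above about 14%, limit read from the data; passing the limit was not always enough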
Target sequence (P20393 whole entry, looked up): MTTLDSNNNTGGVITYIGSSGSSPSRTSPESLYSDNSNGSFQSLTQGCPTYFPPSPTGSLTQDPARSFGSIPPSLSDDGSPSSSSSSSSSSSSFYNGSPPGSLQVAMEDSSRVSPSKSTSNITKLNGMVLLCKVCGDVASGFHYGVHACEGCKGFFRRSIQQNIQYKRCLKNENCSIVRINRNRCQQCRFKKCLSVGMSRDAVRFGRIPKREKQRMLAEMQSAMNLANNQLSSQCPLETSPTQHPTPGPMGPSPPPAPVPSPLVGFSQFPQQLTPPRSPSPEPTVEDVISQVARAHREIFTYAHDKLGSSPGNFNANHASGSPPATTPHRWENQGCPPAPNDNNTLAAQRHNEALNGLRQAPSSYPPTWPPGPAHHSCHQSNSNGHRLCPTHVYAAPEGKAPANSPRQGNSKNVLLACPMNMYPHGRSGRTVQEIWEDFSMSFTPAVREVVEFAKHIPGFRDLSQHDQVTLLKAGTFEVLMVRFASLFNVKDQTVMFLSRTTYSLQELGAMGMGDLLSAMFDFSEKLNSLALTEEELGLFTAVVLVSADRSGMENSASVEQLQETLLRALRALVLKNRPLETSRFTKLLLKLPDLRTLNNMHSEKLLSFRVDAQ
MsrA inh confirm: confirmation of bovine MsrA inhibitors | shares compounds with MsrA inhibitor | purified bovine MsrA, absorbance read-out | inhibition, % at 15.5 µM | actives 41% (n = 2,300);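 further: coupled to thioredoxin reductase with NADPH and selenocystamine and DMSO as substrate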
Large screens that a line does not name were inactive (follow-up assays come after a bar, where shown). This is a sample that favours compounds with a hit; in the whole collection about 2.7% have one here. Unless noted, no stated cut-off is given here; in the data, active means inhibition above about 4.5%; inactive means the rest.

O=c1nc(N2CCOCC2)nc(N/N=C/c2ccc3c(c2)OCO3)[nH]1	MsrA inhibitor 5.5 | MsrA inh confirm inactive
O[C@H](COc1ccc(OC(F)(F)F)cc1)CN1CCC(C(O)(c2ccccc2)c2ccccc2)CC1	none (no result: ARFGAP1 inh, ASAP1 inh, bovine MsrA act, MsrA inhibitor)
C#CCN1CC(N(C)CCOC(=O)c2occ3ccccc23)CS1(=O)=O (centres undefined)	none (no result: ARFGAP1 inh, ASAP1 inh, bovine MsrA act, MsrA inhibitor)
COc1ccccc1NC(=S)OC1CCC12CCC(c1ccccc1)CC2 (centres undefined)	none (no result: ARFGAP1 inh, ASAP1 inh, bovine MsrA act, MsrA inhibitor)
COc1ccc(/C=N\Nc2ncc(F)c(N3CCOCC3)n2)cc1OC	MsrA inhibitor 4.7 | MsrA inh confirm inactive
COc1cccc(-c2cc(C(=O)Nc3cc(C)n(Cc4ccc(Cl)cc4)n3)no2)c1	none
CCn1ncc([N+](=O)[O-])c1C(=O)Nc1nc2cccc(C)c2s1	none
CCCC1S/C(=N/N=C/c2ccco2)NC1=O (centres undefined)	MsrA inhibitor 4.7 | MsrA inh confirm 6.6
C[C@@H]1O[C@H](CCc2cccc(Cl)c2)CC2=C1C(=O)OC(C)(C)O2	none
Nc1ccc(-c2nc3ccc(N)cc3o2)cc1	MsrA inhibitor 4.8 (no result: NR1D1 modulator) | MsrA inh confirm 5.4
CCc1ccccc1NC(=O)NNC(=O)c1ccc2ccccc2c1O	none
CS(=O)(=O)c1ccc2nc(NC(=O)c3ccco3)sc2c1	MsrA inhibitor 5.7 | MsrA inh confirm 4.7
c1cnn(-c2cncc(-n3cccn3)n2)c1	MsrA inhibitor 14 | MsrA inh confirm 10
CSCCC(C(=O)Nc1c(C)cccc1C)n1c(COc2ccc(C)cc2)nc2ccccc21 (centres undefined)	none (no result: bovine MsrA act)
CCN(CC(=O)Nc1c(F)cccc1F)C(=O)CCCN1C(=O)c2cccc3cccc(c23)C1=O	none
Cc1cccc(NC(=O)c2cc3c(n(-c4ccccc4)c2=O)CCCC3=O)n1	none
CC1(C)CC(=O)c2sc(NS(=O)(=O)c3ccc([N+](=O)[O-])cc3)nc2C1	MsrA inhibitor 6.3 | MsrA inh confirm inactive
COC(=O)[C@]12CCCCC=C1N(Cc1ccc(OC)cc1)C(=O)[C@@H]2CC(=O)N1CCCC1	none (no result: ARFGAP1 inh, ASAP1 inh, bovine MsrA act, MsrA inhibitor)
COc1ccc(Cc2c(C3CCCCC3)nc3ccc(Br)cn23)c(C)c1	none
CN1CCc2c(sc3c2C(=O)NC(c2cn(Cc4ccccc4)c4ccccc24)N3)C1 (centres undefined)	MsrA inhibitor 5.5 | MsrA inh confirm inactive
COc1cc(/C=N/N=C2/SCC(=O)N2c2ccc(O)cc2)ccc1O	MsrA inhibitor 5.6 | MsrA inh confirm 4.6
C=C(C)CN=c1scc(C)n1/N=C/c1ccco1	none
COc1ccc(-n2nc([N+](=O)[O-])c(=NCCCN3CCCC3=O)n2O)cc1	MsrA inhibitor 4.8 | MsrA inh confirm inactive
Cc1cccc(NC(=O)CSc2nnc(-c3ccc(S(=O)(=O)N4CCCC4)cc3)o2)c1	none (no result: ARFGAP1 inh, ASAP1 inh, sPLA2-III inh, MsrA inhibitor)
Cc1cc(C)nc(N/N=C/c2ccc(N3CCOCC3)cc2)n1	MsrA inhibitor 6.6 | MsrA inh confirm 6.1
CCn1ncc([N+](=O)[O-])c1C(=O)Nc1c(C)cccc1C	MsrA inhibitor 14 | MsrA inh confirm 6.7
CC(C)C[C@@H](COCc1cccc(Cl)c1)N1CCN(C(=O)c2ccc(C(F)(F)F)cc2)CCC1=O	none
COc1ccc(C(C)(O)c2nc(-c3cccc(C(C)C)c3)cs2)cc1 (centres undefined)	none
O=C(OCC#CCSc1nnc(-c2ccc(Cl)cc2)o1)c1ccc(F)cc1	none (no result: ARFGAP1 inh, ASAP1 inh, bovine MsrA act, MsrA inhibitor)
CCN(CC)c1ccc(/C=N/NC(=O)CC(C)C)cc1	MsrA inhibitor 5.6 | MsrA inh confirm inactive
CCOc1cc(/C=N/NC(=O)COc2ccccc2C)ccc1OC(=O)c1cccs1	none
COc1ccc(/C=C/C(=O)Nc2cc(=O)n(C)c(=O)n2C)cc1	MsrA inhibitor 5.0 | MsrA inh confirm inactive
CCc1cc(=O)oc2c(C)c(O)c(CN3CCCCC3)cc12	MsrA inhibitor 5.4 | MsrA inh confirm inactive
COCC#Cc1ccc(CC[C@H]2O[C@H]3CC[C@@H](CO)O[C@H]3C[C@H]2n2cc(C3CC3)nn2)cc1	none (no result: ARFGAP1 inh, ASAP1 inh, bovine MsrA act, MsrA inhibitor)
O=C(Nc1nc2cc3c(cc2s1)OCO3)C1=COCCO1	MsrA inhibitor 5.2 | MsrA inh confirm inactive
CCC(=O)/C=C1/Sc2ccccc2N1CC	MsrA inhibitor 8.2 | MsrA inh confirm inactive
Cc1nc2ccc(S(=O)(=O)Nc3cccc(-c4nc5cccnc5s4)c3)cc2s1	none
CCC(=O)/C=C1/Sc2ccc(OC)cc2N1CC	MsrA inhibitor 4.7 | MsrA inh confirm inactive
O=C(NCc1ccc(F)c(F)c1)C1CCCN(c2nc3ccccc3o2)C1 (centres undefined)	none (no result: ARFGAP1 inh, ASAP1 inh, bovine MsrA act, MsrA inhibitor)
COc1ccc(/C=N/Nc2cc(C)nc(N3CCOCC3)n2)cc1OC	none
COC(=O)CCCC1=CC2=CC(=O)C(C)(OC(=O)c3cccs3)C(=O)C2=CN1Cc1ccccc1 (centres undefined)	none
CC1Cc2ccccc2N1C(=O)c1cnc2ccccn2c1=O (centres undefined)	none
Nc1ccc(C(=O)CC(=O)Nc2ccc(Cl)cc2)cc1	MsrA inhibitor 5.0 | MsrA inh confirm inactive
C/C(=N\N=C1\NC(=O)CC(C(=O)O)S1)c1cccs1 (centres undefined)	MsrA inhibitor 5.0 | MsrA inh confirm inactive
Cc1nnc(SCC(=O)N/N=C/c2cc(Cl)c(O)c(Cl)c2)s1	MsrA inhibitor 5.1 | MsrA inh confirm 4.7
O=C(Nc1nc2cc3c(cc2s1)OCCO3)c1ccco1	MsrA inhibitor 4.7 | MsrA inh confirm 4.7
Nn1c(SCC(=O)N2CCOCC2)nnc1-c1cc(-c2ccc(F)cc2)n[nH]1	none (no result: ARFGAP1 inh, ASAP1 inh, bovine MsrA act, MsrA inhibitor)
C/C(=N\NC(=O)c1cccnc1)c1cc2ccccc2o1	MsrA inhibitor 6.7 | MsrA inh confirm 6.0
CC1(C)CC(N2CCCC2)=CC(=[N+]2CCCC2)C1	MsrA inhibitor 5.9 | MsrA inh confirm inactive
Oc1ccc(Cl)cc1N=Cc1sc2ccccc2c1Cl	none
COC(=O)[C@]12C[C@H](CC(=O)NCc3cccs3)C(=O)N(Cc3ccco3)C1=C[C@H](COCc1ccccc1)O[C@@H]2C	none (no result: ARFGAP1 inh, ASAP1 inh, bovine MsrA act, MsrA inhibitor)
CC1(C)CC(=O)c2sc(NS(C)(=O)=O)nc2C1	MsrA inhibitor 6.6 | MsrA inh confirm inactive
O=C(OCCN1CCN(C2CN(Cc3cn(Cc4ccccc4F)nn3)S(=O)(=O)C2)CC1)c1cc2ccccc2o1 (centres undefined)	none (no result: ARFGAP1 inh, ASAP1 inh, bovine MsrA act, MsrA inhibitor)
CC1(C)CC(=O)c2sc(NC(=O)CN3C(=O)CCC3=O)nc2C1	MsrA inhibitor 5.0 | MsrA inh confirm inactive
CCOC(=O)CC(=O)CSc1nc2c(sc(=S)n2-c2ccccc2)c(=O)[nH]1	MsrA inhibitor 6.0 | MsrA inh confirm inactive
CCC(=O)N1CCc2cc(Br)c(S(=O)(=O)N3CCC(C(=O)NCCCOC(C)C)CC3)cc21	none (no result: ARFGAP1 inh, ASAP1 inh, bovine MsrA act, MsrA inhibitor)
N#Cc1ccc(C(=O)N/N=C/c2cn(CC(=O)O)c3ccccc23)c(F)c1	MsrA inhibitor 6.8 | MsrA inh confirm inactive
CCN(CC)c1ccc(/C=N/NC(=O)CNC(=O)c2ccccn2)cc1	MsrA inhibitor 6.0 | MsrA inh confirm inactive
